In ChEMBL document CHEMBL1157505, “Design and in vitro characterization of highly sst2-selective somatostatin antagonists suitable for radiotargeting” (J Med Chem, 2008):
The source made the active and inactive calls. No cut-off for these calls is given here.

Tests used:
Format in all cases: functional, cell-based
[1] = biological target: T1, Somatostatin receptor type 2 (Homo sapiens, UniProt P30874); experiment: Antagonist activity at T7 epitope tagged human cloned sst2 expressed in HEK293 cells assessed as intracellular calcium release upto 10 uM
T1 sequence (P30874 whole entry): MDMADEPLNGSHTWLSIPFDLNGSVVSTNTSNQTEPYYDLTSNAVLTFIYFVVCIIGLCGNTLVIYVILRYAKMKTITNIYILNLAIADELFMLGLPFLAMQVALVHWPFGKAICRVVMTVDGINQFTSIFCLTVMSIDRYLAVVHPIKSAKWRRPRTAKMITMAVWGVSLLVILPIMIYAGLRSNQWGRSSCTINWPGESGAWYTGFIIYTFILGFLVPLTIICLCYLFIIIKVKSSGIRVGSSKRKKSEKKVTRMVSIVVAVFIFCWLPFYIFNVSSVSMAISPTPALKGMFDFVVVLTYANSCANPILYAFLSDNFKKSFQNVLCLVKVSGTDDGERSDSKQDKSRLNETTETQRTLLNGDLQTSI
How it was run: (§1)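 HEK-sst2 cells seeded on poly-D-lysine, cultured 1 day, loaded with Fluo-4NW dye (assay buffer HBSS/20 mM HEPES, 2.5 mM probenecid) 30 min 37 °C plus 30 min RT. Analogues alone up to 10 μM, or [Tyr3]-octreotide with 100-fold excess analogue; fluorescence (ex 485/em 520 nm) recorded 60 s at RT; percentage of ionomycin (25 μM) maximum over baseline; ≥3 experiments in triplicate.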

[2] = biological target: T1, Somatostatin receptor type 2; experiment: Antagonist activity at T7 epitope tagged human cloned sst2 expressed in HEK293 cells assessed as [Tyr3]octreotide-induced intracellular calcium release upto 10 uM; how it was run: as §1
[3] = biological target: T1, Somatostatin receptor type 2; experiment: Antagonist activity at T7 epitope tagged human cloned sst2 receptor expressed in HEK293 cells assessed as inhibition of [Tyr3]octreotide-induced receptor internalization upto 10 uM
How it was run: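 Surface T7-tagged sst2 on HEK-sst2 cells labelled with anti-T7 antibody 2 h RT in DMEM-LH, then cells exposed 30 min at 37 °C to analogue (alone up to 10 μM or with [Tyr3]-octreotide), fixed in 3% paraformaldehyde, probed with HRP anti-mouse IgG, ABTS read at OD405; surface receptor as % of untreated; mean ± SEM, three experiments in duplicate.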

Row | Activity [1] | Activity [2] | Activity [3] | SMILES
1 | inactive | – | – | C[C@@H](O)[C@@H]1NC(=O)[C@H](CCCCN)NC(=O)[C@@H](Cc2c[nH]c3ccccc23)NC(=O)[C@@H](N(C)C(=O)c2ccccc2)NC(=O)[C@H](NC(=O)[C@H](N)Cc2ccc(Cl)cc2)CSSC[C@@H](C(=O)N[C@@H](Cc2ccc3ccccc3c2)C(N)=O)NC1=O
2 | inactive | Active | Active | C[C@@H](O)[C@@H]1NC(=O)[C@H](CCCCN)NC(=O)[C@@H](Cc2ccc(NC(N)=O)cc2)NC(=O)[C@H](Cc2ccc(NC(=O)[C@@H]3CC(=O)NC(=O)N3)cc2)NC(=O)[C@H](NC(=O)[C@@H](Cc2ccc(Cl)cc2)NC(=O)CN2CCN(CC(=O)O)CCN(CC(=O)O)CCN(CC(=O)O)CC2)CSSC[C@@H](C(=O)N[C@@H](Cc2ccc3ccccc3c2)C(N)=O)NC1=O
3 | inactive | Active | Active | C[C@@H](O)[C@@H]1NC(=O)[C@H](CCCCN)NC(=O)[C@@H](Cc2ccc(NC(N)=O)cc2)NC(=O)[C@H](Cc2ccc(O)cc2)NC(=O)[C@H](NC(=O)[C@@H](Cc2ccc(Cl)cc2)NC(=O)CN2CCN(CC(=O)O)CCN(CC(=O)O)CCN(CC(=O)O)CC2)CSSC[C@@H](C(=O)N[C@@H](Cc2ccc3ccccc3c2)C(N)=O)NC1=O
4 | inactive | – | – | CONC(=O)Nc1ccc(C[C@@H]2NC(=O)[C@H](NC(=O)[C@H](N)Cc3ccc(Cl)cc3)CSSC[C@@H](C(=O)N[C@@H](Cc3ccc4ccccc4c3)C(N)=O)NC(=O)[C@H]([C@@H](C)O)NC(=O)[C@H](CCCCN)NC(=O)[C@@H](Cc3c[nH]c4ccccc34)NC2=O)cc1
5 | inactive | – | – | C[C@@H](O)[C@@H]1NC(=O)[C@H](CCCCN)NC(=O)[C@H](Cc2c[nH]c3ccc(F)cc23)NC(=O)[C@H](Cc2ccc(NC(N)=O)cc2)NC(=O)[C@H](NC(=O)[C@H](N)Cc2ccc(Cl)cc2)CSSC[C@@H](C(=O)N[C@@H](Cc2ccc3ccccc3c2)C(N)=O)NC1=O
6 | inactive | Active | Active | C[C@@H](O)[C@@H]1NC(=O)[C@H](CCCCN)NC(=O)[C@@H](Cc2c[nH]c3ccccc23)NC(=O)[C@H](Cc2ccc(O)cc2)NC(=O)[C@H](NC(=O)[C@H](N)Cc2ccc(Cl)cc2)CSSC[C@@H](C(=O)N[C@@H](Cc2ccc3ccccc3c2)C(N)=O)NC1=O
7 | inactive | – | – | C[C@@H](O)[C@@H]1NC(=O)[C@H](CCCCN)NC(=O)[C@@H](Cc2c[nH]c3ccccc23)NC(=O)[C@H](Cc2ccc(NC(=O)NO)cc2)NC(=O)[C@H](NC(=O)[C@H](N)Cc2ccc(Cl)cc2)CSSC[C@@H](C(=O)N[C@@H](Cc2ccc3ccccc3c2)C(N)=O)NC1=O
8 | inactive | Active | Active | C[C@@H](O)[C@@H]1NC(=O)[C@H](CCCCN)NC(=O)[C@@H](Cc2c[nH]c3ccccc23)NC(=O)[C@H](Cc2ccc(O)cc2)NC(=O)[C@H](NC(=O)[C@@H](Cc2ccc([N+](=O)[O-])cc2)NC(=O)CN2CCN(CC(=O)O)CCN(CC(=O)O)CCN(CC(=O)O)CC2)CSSC[C@@H](C(=O)N[C@H](Cc2ccc(O)cc2)C(N)=O)NC1=O
9 | inactive | – | – | C[C@@H](O)[C@@H]1NC(=O)[C@H](CCCCN)NC(=O)[C@@H](Cc2c[nH]c3ccccc23)NC(=O)[C@H](Cc2ccc(NC(N)=O)cc2)NC(=O)[C@H](NC(=O)[C@H](N)Cc2ccc(Cl)cc2)CSSC[C@@H](C(=O)N[C@H](Cc2ccc(NC(N)=O)cc2)C(=O)NCC(=O)O)NC1=O
10 | inactive | – | – | C[C@@H](O)[C@@H]1NC(=O)[C@H](CCCCN)NC(=O)[C@@H](Cc2c[nH]c3ccccc23)NC(=O)[C@H](Cc2ccc(NC(N)=O)cc2)NC(=O)[C@H](NC(=O)[C@H](N)Cc2ccc(Cl)cc2)CSSC[C@@H](C(=O)N[C@H](Cc2ccc(NC(N)=O)cc2)C(N)=O)NC1=O
11 | inactive | – | Active | C[C@@H](O)[C@@H]1NC(=O)[C@H](CCCCN)NC(=O)[C@@H](Cc2ccc(NC(N)=O)cc2)NC(=O)[C@H](Cc2ccc(O)cc2)NC(=O)[C@H](NC(=O)[C@H](N)Cc2ccc([N+](=O)[O-])cc2)CSSC[C@@H](C(=O)N[C@@H](Cc2ccc3ccccc3c2)C(N)=O)NC1=O
12 | inactive | – | – | C[C@@H](O)[C@@H]1NC(=O)[C@H](CCCCN)NC(=O)[C@@H](Cc2c[nH]c3ccccc23)NC(=O)[C@H](Cc2ccc(NC(N)=O)cc2)NC(=O)[C@H](NC(=O)[C@@H](Cc2ccc(Cl)cc2)NC(N)=O)CSSC[C@@H](C(=O)N[C@@H](Cc2ccc3ccccc3c2)C(N)=O)NC1=O
13 | inactive | – | – | CC(C)C[C@@H]1NC(=O)[C@H](NC(=O)[C@H](N)Cc2ccc(Cl)cc2)CSSC[C@@H](C(=O)N[C@@H](Cc2ccc3ccccc3c2)C(N)=O)NC(=O)[C@H]([C@@H](C)O)NC(=O)[C@H](CCCCN)NC(=O)[C@@H](Cc2c[nH]c3ccccc23)NC1=O
14 | inactive | – | – | C[C@@H](O)[C@@H]1NC(=O)[C@H](CCCCN)NC(=O)[C@@H](Cc2c[nH]c3ccccc23)NC(=O)[C@H](Cc2ccc(NC(N)=O)cc2)NC(=O)[C@H](NC(=O)[C@H](N)Cc2ccc(Cl)cc2)CSSC[C@@H](C(=O)N[C@@H](Cc2ccc(NC(N)=O)cc2)C(N)=O)NC1=O
15 | inactive | – | – | C[C@@H](O)[C@@H]1NC(=O)[C@H](CCCCN)NC(=O)[C@@H](Cc2ccc(NC(N)=O)cc2)NC(=O)[C@H](Cc2ccc(NC(=O)[C@@H]3CC(=O)NC(=O)N3)cc2)NC(=O)[C@H](NC(=O)[C@H](N)Cc2ccc([N+](=O)[O-])cc2)CSSC[C@@H](C(=O)N[C@@H](Cc2ccc3ccccc3c2)C(N)=O)NC1=O
16 | inactive | Active | Active | C[C@@H](O)[C@@H]1NC(=O)[C@H](CCCCN)NC(=O)[C@@H](Cc2c[nH]c3ccccc23)NC(=O)[C@H](Cc2ccc(NC(N)=O)cc2)NC(=O)[C@H](NC(=O)[C@H](N)Cc2ccc(Cl)cc2)CSSC[C@@H](C(N)=O)NC1=O
17 | inactive | Active | Active | C[C@@H](O)[C@@H]1NC(=O)[C@H](CCCCN)NC(=O)[C@@H](Cc2ccc(NC(N)=O)cc2)NC(=O)[C@H](Cc2ccc(O)cc2)NC(=O)[C@H](NC(=O)[C@@H](Cc2ccc([N+](=O)[O-])cc2)NC(=O)CN2CCN(CC(=O)O)CCN(CC(=O)O)CCN(CC(=O)O)CC2)CSSC[C@@H](C(=O)N[C@@H](Cc2ccc3ccccc3c2)C(N)=O)NC1=O
18 | inactive | – | Active | C[C@@H](O)[C@@H]1NC(=O)[C@H](CCCCN)NC(=O)[C@@H](Cc2c[nH]c3ccccc23)NC(=O)[C@H](N(C)C(=O)c2ccccc2)NC(=O)[C@H](NC(=O)[C@H](N)Cc2ccc(Cl)cc2)CSSC[C@@H](C(=O)N[C@@H](Cc2ccc3ccccc3c2)C(N)=O)NC1=O
19 | inactive | – | – | C[C@@H](O)[C@@H]1NC(=O)[C@H](CCCCN)NC(=O)[C@@H](Cc2c[nH]c3ccccc23)NC(=O)[C@H](Cc2ccc(NC(N)=O)cc2)NC(=O)[C@H](NC(=O)[C@H](N)Cc2ccc(Cl)cc2)CSSC[C@@H](C(=O)N[C@@H](CC2CCCCC2)C(N)=O)NC1=O
20 | inactive | Active | Active | C[C@@H](O)[C@@H]1NC(=O)[C@H](CCCCN)NC(=O)[C@@H](Cc2c[nH]c3ccccc23)NC(=O)[C@H](Cc2ccc(NC(N)=O)cc2)NC(=O)[C@H](NC(=O)[C@@H](Cc2ccc(Cl)cc2)NC(=O)CCNC(=O)CN2CCN(CC(=O)O)CCN(CC(=O)O)CCN(CC(=O)O)CC2)CSSC[C@@H](C(=O)N[C@@H](Cc2ccc3ccccc3c2)C(N)=O)NC1=O
21 | inactive | Active | Active | C[C@@H](O)[C@@H]1NC(=O)[C@H](CCCCN)NC(=O)[C@@H](Cc2c[nH]c3ccccc23)NC(=O)[C@H](Cc2ccc(NC(N)=O)cc2)NC(=O)[C@H](NC(=O)[C@H](N)Cc2ccc(Cl)cc2)CSSC[C@@H](C(=O)N[C@@H](Cc2ccc3ccccc3c2)C(N)=O)NC1=O
22 | inactive | – | Active | C[C@@H](O)[C@@H]1NC(=O)[C@H](CCCCN)NC(=O)[C@@H](Cc2c[nH]c3ccccc23)NC(=O)[C@H](Cc2ccc(NC(N)=O)cc2)NC(=O)[C@H](NC(=O)[C@@H](Cc2ccc(Cl)cc2)NC(=O)CCOCCOCCOCCNC(=O)CN2CCN(CC(=O)O)CCN(CC(=O)O)CCN(CC(=O)O)CC2)CSSC[C@@H](C(=O)N[C@@H](Cc2ccc3ccccc3c2)C(N)=O)NC1=O
23 | inactive | – | – | C[C@@H](O)[C@@H]1NC(=O)[C@H](CCCCN)NC(=O)[C@@H](Cc2ccc(NC(N)=O)cc2)NC(=O)[C@H](Cc2ccc(O)cc2)NC(=O)[C@H](NC(=O)[C@H](N)Cc2ccc(Cl)cc2)CSSC[C@@H](C(=O)N[C@@H](Cc2ccc3ccccc3c2)C(N)=O)NC1=O
24 | inactive | – | Active | CC(=O)N[C@H](Cc1ccc([N+](=O)[O-])cc1)C(=O)N[C@@H]1CSSC[C@@H](C(=O)N[C@H](Cc2ccc(O)cc2)C(N)=O)NC(=O)[C@H]([C@@H](C)O)NC(=O)[C@H](CCCCN)NC(=O)[C@@H](Cc2c[nH]c3ccccc23)NC(=O)[C@H](Cc2ccc(O)cc2)NC1=O
25 | inactive | – | – | C[C@@H](O)[C@@H]1NC(=O)[C@H](CCCCN)NC(=O)[C@@H](Cc2c[nH]c3ccccc23)NC(=O)[C@H](Cc2ccc(NC(N)=O)cc2)NC(=O)[C@H](NC(=O)[C@H](N)Cc2ccc(Cl)cc2)CSSC[C@@H](C(=O)N[C@@H](Cc2ccc(NC(=O)[C@@H]3CC(=O)NC(=O)N3)cc2)C(N)=O)NC1=O
